High-throughput results (PubChem)
DNA FID counter: compounds displacing fluorescent DNA intercalator, primary screen, artefact control for HCV NS3 helicase inhibitor project, biochemical, FID fluorescence. DNA fluorescent intercalator displacement. AID 1845, 2009. inhibition, % at 7.9 µM. 290,000 tested, 0.17% active; in the data active = inhibition above about 37%;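 note: 0% = vehicle and 100% = reference compound; higher means more ethidium bromide displaced from hairpin DNA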
MEKK3 PB1 HTS: modulators of MEKK3-MEK5 PB1 binding, primary screen, biochemical, wildtype MEKK3, multiplex bead flow cytometry, Alexa488-MEK5 | Mitogen-activated protein kinase kinase kinase 3 (Homo sapiens), Q99759 | bead-based flow cytometry, Alexa488-MEK5 binding to MEKK3; actives lie on both sides; 0 = blocked by unlabeled MEK5, 100 = vehicle | binding response (% of control), % at 10 µM | 290,000 tested, 1.4% active;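 active = binding response more than 3 SD above or below the average of its plate-row segment, actives on both sides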;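 note: Alexa488 bead fluorescence after subtracting the streptavidin-only scavenger bead signal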
Target sequence (Q99759 whole entry, looked up): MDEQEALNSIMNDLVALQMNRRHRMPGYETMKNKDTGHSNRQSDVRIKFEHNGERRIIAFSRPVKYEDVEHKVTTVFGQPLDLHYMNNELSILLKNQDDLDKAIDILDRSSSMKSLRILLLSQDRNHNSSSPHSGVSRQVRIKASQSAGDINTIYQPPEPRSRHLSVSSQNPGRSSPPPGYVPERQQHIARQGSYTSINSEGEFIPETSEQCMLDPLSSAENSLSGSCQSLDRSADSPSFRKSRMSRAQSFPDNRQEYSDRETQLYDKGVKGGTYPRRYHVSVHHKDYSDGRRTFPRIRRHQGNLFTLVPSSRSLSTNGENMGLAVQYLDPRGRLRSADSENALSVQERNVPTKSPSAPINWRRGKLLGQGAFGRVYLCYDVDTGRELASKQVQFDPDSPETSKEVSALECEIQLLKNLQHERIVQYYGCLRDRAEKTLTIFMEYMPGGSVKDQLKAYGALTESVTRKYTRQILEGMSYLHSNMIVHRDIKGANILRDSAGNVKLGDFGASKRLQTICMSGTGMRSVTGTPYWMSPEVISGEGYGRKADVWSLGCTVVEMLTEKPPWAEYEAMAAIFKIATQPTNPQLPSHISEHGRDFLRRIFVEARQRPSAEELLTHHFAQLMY
T cruzi repl: inhibitors of intracellular T. cruzi growth, primary screen, luminescence, NIH3T3 host cells; T. cruzi beta-gal in NIH3T3, 90 h; inhibition, % (no concentration beside the values); 300,000 tested, 1.4% active;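 active = mean inhibition across valid replicates above about 55%, limit read from the data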;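 note: signal also drops with host cell toxicity which is not excluded here; 0% = plate median of DMSO wells and 100% = zero luminescence signal; higher percent means less beta-gal luminescence so fewer parasites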
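System – NIH/3T3 host cells with β-galactosidase reporter T. cruzi · Doses – single 50 nL compound addition per well in DMSO · Reagent – 5000 T. cruzi trypomastigotes/well · Medium – Low-serum DMEM with 2% FBS · Timing – ≥90 h infection period, 3 h prior cell attachment · Evaluation – parasite load inhibition, % · Technique – GalScreen luminescence, 60 min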
NS3 helicase inh: inhibitors of HCV NS3 helicase, primary screen, biochemical, Cy5 molecular beacon fluorescence; inhibition, % at 10.9 µM; AID 1800, 2009; NS3 helicase DNA unwinding; 290,000 tested, 0.56% active; Hepatitis C virus NS3 helicase;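 active = inhibition above the mean of all tested compounds plus 3 SD, set per campaign, cut at about 35% in these data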;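 note: 0% = DMSO wells and 100% = thioflavine S control wells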
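assay system = NS3 helicase fragment of HCV | buffer or medium = MOPS pH 6.5, MgCl2, DTT, Tween20, BSA | timing = 60 min unwinding reaction at 25 °C after ATP addition | signal = Cy5 beacon fluorescence read at start and 1 h | read-out basis = % inhibition of unwinding | control set = low DMSO, high thioflavine S at 110 µM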
MEKK2mut PB1 HTS: MEK5 binding signal on mutant MEKK2 PB1, primary screen, biochemical, multiplex bead flow cytometry, Alexa488-MEK5; percent response, % at 10 µM; 290,000 tested, 0.35% active; AID 1530, 2009; Alexa488-MEK5 binding to MEKK2 mutant; in the data active = percent response above about 24%, passing the limit was not always enough
MEKK2wt PB1 HTS: modulators of MEK5 binding to wildtype MEKK2, primary screen, biochemical, multiplex bead flow cytometry, Alexa488-MEK5 | Alexa488-MEK5 binding to MEKK2 WT; actives lie on both sides | binding response (% of control), % at 10 µM | 290,000 tested, 1.1% active | Mitogen-activated protein kinase kinase kinase 2 (Homo sapiens), Q9Y2U5; in the data active = binding response below about 67% or above about 130%
* = called active by the depositor; · = no result given; [ ] = dose if it differs, or a comment. Only some compounds are listed: those with a hit (about 4.1% of all), similar ones and a draw of the others.

SMILES	DNA FID counter	MEKK3 PB1 HTS	T cruzi repl	NS3 helicase inh	MEKK2mut PB1 HTS	MEKK2wt PB1 HTS
CC(=O)c1ccc(N2CCN(c3ccc(S(=O)(=O)NCCN(C)C)cc3[N+](=O)[O-])CC2)cc1	26.1	84.0	59.2*	-83.2	-23.0	85.0
CCN(CC)CCNC(=S)Nc1ccc2nc(N3CCN(C)CC3)cc(C)c2c1	44.4*	102.0	42.6	-0.5	18.0	124.0
O=C(CSc1nnc2c(Cl)cc(Cl)cn12)N1CCN(c2ccc(F)cc2)CC1	-16.3	95.0	-0.7	5.4	-2.0	91.0
Cc1ccc2sc(N(CCCN(C)C)C(=O)c3ccc(S(=O)(=O)N(C)C4CCCCC4)cc3)nc2c1C	·	·	58.6*	·	·	·
COc1ccc(CCN(C)Cc2c(O)ccc3ccccc23)cc1OC	0.5	103.0	-7.1	7.1	3.0	108.0
COc1cc2c(cc1OC)CN(C(=O)COc1ccc(C)c(C)c1)CC2	-24.6	102.0	55.5*	-5.7	2.0	101.0
CC1CC(C)CN(CCOc2cccc(Cl)c2Cl)C1 (configuration not stated)	14.2	107.0	25.3	-23.5	-1.0	103.0
Cn1c(=O)n(C)c2cc3[nH]cnc3cc21	-6.0	96.0	-5.1	2.8	3.0	96.0
CCCn1c(NC(=O)c2ccc(Cl)c(S(=O)(=O)N3CCCC3)c2)nc2ccccc21	-23.7	102.0	66.1*	-43.8	-2.0	101.0
Cc1ccc(NC(=O)C(Cc2ccccc2)N2C(=O)C3C4CCC(C4)C3C2=O)cc1Cl (configuration not stated)	-5.9	109.0	77.8*	21.3	1.0	101.0
Cn1ncc2c(O/N=C(\N)c3ccc(C(C)(C)C)cc3)ncnc21	-19.5	107.0	64.1*	-6.1	10.0	105.0
COc1cccc(OCC(=O)NC2CCCCC2)c1	0.8	105.0	9.6	-3.9	2.0	103.0
COc1ccc(/C=C2\Sc3ccc(C(=O)NCCN4CCCCCC4)cc3N(C)C2=O)cc1	17.2	108.0	20.7	-89.2	54.0*	203.0*
COc1ccc(C(=O)NCc2ccc3c(c2)cc(C)n3C)cc1	-20.9	90.0	-4.8	-12.0	8.0	91.0
O=C(CN1CCN(Cc2ccccc2Cl)CC1)N/N=C/c1cccs1	-8.9	102.0	-0.8	4.4	-1.0	102.0
CCOc1ccc(Nc2nc(N(C)c3ccccc3)nc(N)c2[N+](=O)[O-])cc1	-7.0	103.0	0.3	-11.1	6.0	100.0
Cc1cc(C)c2sc(N(CCCN(C)C)C(=O)c3ccc(S(=O)(=O)N4CCc5ccccc5C4)cc3)nc2c1	·	·	46.6	·	·	·
CC1CCC(C(C)C)C(OC(=O)Cn2c(-c3ccccc3)[n+](C)c3ccccc32)C1 (configuration not stated)	31.5	99.0	46.2	-50.7	-2.0	103.0
Cc1ccc(NC(=O)C2CCCN(S(=O)(=O)c3cccnc3)C2)c(C)c1 (configuration not stated)	-16.6	100.0	-4.8	13.9	-3.0	98.0
CN(C)CCN(C(=O)c1ccc(C(=O)c2ccccc2)cc1)c1nc2cc3c(cc2s1)OCO3	7.1	106.0	23.8	-35.5	22.0	140.0*
CC(C)(C)c1ccc(C(=O)NC2CCN(Cc3ccccc3)CC2)cc1	4.1	99.0	52.7	-17.8	6.0	109.0
CCN(CC)c1cccc(OCC(=O)N(C)CCC#N)c1	-32.7	89.0	25.4	7.7	73.0*	·
Cc1sc2ncnc(N3CCN(CCOc4ccc(Cl)cc4)CC3)c2c1C	-2.6	116.0	58.9*	-11.4	12.0	129.0
c1ccc(-c2nnc(OCc3cccnc3)c3ccccc23)cc1	-27.6	106.0	-7.8	6.1	3.0	103.0
CCN(CC)CCn1c(NC(=O)c2ccc(C(F)(F)F)cc2)nc2ccccc21	-3.3	103.0	62.0*	7.7	-4.0	106.0
SMILES	DNA FID counter	MEKK3 PB1 HTS	T cruzi repl	NS3 helicase inh	MEKK2mut PB1 HTS	MEKK2wt PB1 HTS
O=C(/C=C/c1ccc([N+](=O)[O-])s1)N1CCCC1	5.3	99.0	69.3*	-2.1	-7.0	91.0
CC(NC(=O)CNC(=S)N(Cc1ccccc1)Cc1cccnc1)c1ccccc1 (configuration not stated)	-14.4	98.0	54.5*	-7.8	-2.0	96.0
O=C(c1nn2c(C(F)(F)F)cc(-c3ccccc3)nc2c1Cl)N1CCN2CCCC2C1 (configuration not stated)	2.4	99.0	14.0	-4.5	5.0	99.0
O=C(N/C=C/c1ccco1)Nc1cccc(Cl)c1	-5.9	127.0	-14.0	15.3	45.0	22.0*
COc1cccc(CN2CCN(Cc3c(C)nn(C(C)C)c3C)CC2CCO)c1 (configuration not stated)	-2.4	97.0	71.3*	0.8	-1.0	98.0
COc1ccc(CNC(=O)C2CCN(S(=O)(=O)c3ccc4c(c3)C(C)(C)C(=O)N4C)CC2)cc1	-43.9	101.0	-3.8	-14.3	5.0	108.0
CCC(=O)c1ccc(N2CCN(C(=O)c3ccc(F)cc3)CC2)c(F)c1	-27.1	99.0	-5.9	6.7	-1.0	101.0
Cc1cc(C)n2nc(SC(C)C(=O)NC3CCCCC3C)nc2n1 (configuration not stated)	·	·	-6.5	·	·	·
OCCC1CN(Cc2cccc(C(F)(F)F)c2)CCN1Cc1ccccc1 (configuration not stated)	5.3	98.0	54.7*	-9.8	-5.0	101.0
Cc1ccccc1NC(=O)CSCc1cc(=O)n2ccsc2n1	-4.7	98.0	-23.0	2.3	-1.0	96.0
CNc1ncnc(Sc2ccc(Cl)cc2)c1[N+](=O)[O-]	2.0	100.0	65.7*	14.3	-3.0	101.0
Cc1ccc(C)c(S(=O)(=O)c2c[nH]c(=S)[nH]c2=O)c1	-23.6	100.0	-5.0	19.5	-3.0	103.0
COc1ccccc1N1CCN(c2ncc(C(=O)N3CCN(c4cccc(Cl)c4)CC3)c3ccccc23)CC1	4.0	102.0	61.5*	3.6	0.0	101.0
O=c1c2cc(NC(=S)NCCN3CCCCCC3)ccc2nc2n1CCCCC2	1.3	101.0	8.1	-4.8	3.0	113.0
COc1ccccc1C(=O)NNC(=S)NC(=O)c1cc(OC)c(OC)c(OC)c1	-3.7	102.0	60.2*	9.9	3.0	104.0
CCc1c(-c2ccccc2)nc2sc3c(c2c1N)CCCC3	-6.3	107.0	55.4*	-18.1	8.0	103.0
O=C(CC1CCCC1)Nc1ccc(Br)cc1	-7.1	102.0	-9.9	-2.8	0.0	102.0
